# Screens (PubChem BioAssay)
# Rows were chosen to be rich in hits. Some 3.4% of all compounds tested hit in one or more screens of this group.
# LANA-H2A inh: blocks KSHV LANA binding to histone H2A/H2B. inhibition, % (test concentration not listed). AID 2629. 0.6% of 320,000 active. cell-free LANA-H2A/H2B peptide, fluorescence polarization; in the data active = inhibition mostly above about 10%, no sharp cut-off; inactive = mostly below about 6.7%
# GPR7 antag: blocks human GPR7 receptor signaling | 1.1% of 290,000 active | GPR7-expressing cells, fluorescence antagonist assay | inhibition, % at 4.4 µM; in the data active = inhibition above about 16%, passing the limit was not always enough;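 note: cells stimulated with the agonist NPW; 0% = agonist with vehicle and 100% = vehicle without agonist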
# TAAR1 ag: agonists of human TAAR1. Q96RJ0. CHO RD-HGA16 TAAR1, Fluo-8 calcium fluorescence; vehicle wells 0%, saturating PEA agonist 100%. activation, % at 3 µM. 0.99% of 360,000 active;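 active = activation above the mean activation of all test compounds in the run plus 3 SD, cut at about 38% in these data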
#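 Repeats: no replicates (n 1) | Material: CHO-derived RD-HGA16 cells with stable Gα16 and human TAAR1 | Technique: Kinetic Fluo-8 calcium fluorescence | Schedule: 17-24 h seeding, 75 min 37 °C dye, 30 min RT | Evaluation: % activation from peak over basal fluorescence ratio, DMSO-to-PEA scaled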
# zfTRPN1 agonist: activates the zebrafish TRPN1 channel; HEK293 zebrafish TRPN1-YFP, Fluo-8 calcium fluorescence; 100% = response to 87 µM carbachol; activation, % at 3 µM; 0.18% of 220,000 active; AID 1424;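 active = activation above its plate's cutoff, the mean activation of test wells on that plate plus 3 SD, cut at about 19% in these data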;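 note: 0% = DMSO alone and 100% = 87 µM carbachol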
#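 Control set: carbachol 87 µM as high control, DMSO as low control; system: HEK293 stable line with zebrafish TRPN1-YFP; read-out: % activation versus carbachol response; detection: intracellular calcium fluorescence with Fluo-8; doses: single test compound dose, 3 µM nominal, 0.3% DMSO; schedule: dye 1 h 37 °C plus 30 min RT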
# TAAR1 antag: human TAAR1 antagonism. inhibition, % at 3 µM. CHO RD-HGA16 TAAR1, Fluo-8 calcium fluorescence, antagonist. AID 624466. 1.5% of 360,000 active;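 active = inhibition above a per-plate cutoff, the mean inhibition of test compounds on that plate plus 3 SD, cut at about 49% in these data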;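 note: 0% = DMSO plus EC80 beta-PEA response and 100% = DMSO alone without agonist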
#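 Test system: RD-HGA16 CHO cells with stable hTAAR1 and Gα16 / Probe or stimulus: EC80 β-phenethylamine stimulus / Times: seeding 17-24 h prior, 75-min 37 °C, 30-min RT dye loading / Detection: Fluo-8 calcium-sensitive fluorescence / Read-out basis: % inhibition scaled between DMSO and EC80 PEA controls / Repeats: singlicate, one well per test compound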
# TRPML3 ag: human mucolipin-3 channel agonism; activation, % at 3 µM; HEK293 TRPML3-YFP, Fluo-8 calcium fluorescence; 100% = the carbachol control signal; 0.29% of 220,000 active; AID 1448; Q8TDD5;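 active = activation above its plate's cutoff, the mean activation of the plate's test wells plus 3 SD, cut at about 12% in these data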;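 note: 0% = DMSO only wells and 100% = carbachol wells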
# Target sequence (Q8TDD5 whole entry, looked up): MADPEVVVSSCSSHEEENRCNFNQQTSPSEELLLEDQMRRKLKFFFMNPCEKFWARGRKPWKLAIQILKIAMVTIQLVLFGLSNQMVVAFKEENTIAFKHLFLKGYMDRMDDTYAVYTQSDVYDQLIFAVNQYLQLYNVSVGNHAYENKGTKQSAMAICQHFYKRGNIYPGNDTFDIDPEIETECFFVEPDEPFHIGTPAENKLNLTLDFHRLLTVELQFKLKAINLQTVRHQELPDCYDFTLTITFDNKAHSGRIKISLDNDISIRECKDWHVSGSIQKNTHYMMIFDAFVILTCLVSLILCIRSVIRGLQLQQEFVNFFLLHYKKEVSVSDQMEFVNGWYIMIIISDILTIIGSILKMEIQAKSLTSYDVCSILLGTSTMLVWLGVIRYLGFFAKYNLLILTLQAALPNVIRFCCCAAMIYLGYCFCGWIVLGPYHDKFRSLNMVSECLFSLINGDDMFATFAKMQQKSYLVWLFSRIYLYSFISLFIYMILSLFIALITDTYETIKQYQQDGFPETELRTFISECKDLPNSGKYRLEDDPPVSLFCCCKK
#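 Material: HEK293 cells stably carrying human TRPML3-YFP; compound dosing: single dose, 3 µM final nominal compound, 0.3% DMSO final; incubation: 1-h 37 °C dye load, 5-s basal, 120-s post-compound reads; technique: Fluo-8 intracellular calcium fluorescence, excitation 470-495 nm, emission 515-575 nm; read-out basis: percent activation from peak-to-basal fluorescence ratio, scaled between DMSO and carbachol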
# Starred values were filed as active, the others as inactive; . = no result given; + = active, no number.
SMILES,LANA-H2A inh,GPR7 antag,TAAR1 ag,zfTRPN1 agonist,TAAR1 antag,TRPML3 ag
COc1cc(/C=C/C(=O)OCC(=O)N2CCCCCC2)cc(OC)c1OC,.,.,3,.,-11,.
Cc1nn(CC(=O)Nc2nnc(CC(=O)N3CCCC3)s2)c(=O)c2ccccc12,10,18*,0,3,14,0
O=C(c1cc2ccccn2n1)N1CCCC1,.,-6,.,0,.,1
CC1=C(C(=O)OCc2ccccc2)C(c2ccc(-c3ccccc3)cc2)NC(=O)N1CCCC(=O)O (stereo not given),3,.,10,.,33,.
O=C(CNC(=O)c1cccc(F)c1)N/N=C/c1ccc([N+](=O)[O-])s1,14*,5,3,-1,-31,-1
CC(C)(C)N1C(=O)c2ccccc2NC(=O)N1Cc1ccccc1,23,9,7,0,-11,-1
NC(=O)C1CCN(C(=S)c2ccc(-c3ccc(Br)cc3)o2)CC1,14*,-7,-2,-2,3,0
Cc1cccc(N2CCN(C(=O)Cc3ccccc3[N+](=O)[O-])CC2)c1C,21*,-16,4,.,-15,.
CCN1CCN(S(=O)(=O)c2cc(C)c(OC)cc2C)CC1,0,-7,12,0,6,0
CC(C)CCc1noc(CN2CCC(CCN3CCCC3=O)CC2)n1,11*,-9,0,2,-11,1
C[C@H](CO)N1C[C@H](C)[C@H](CN(C)C(=O)Nc2ccc(F)cc2)Oc2c(NC(=O)c3ccc(-c4nccs4)cc3)cccc2C1=O,5,.,21,.,54*,.
NS(=O)(=O)c1cccc(NC(=O)COC(=O)C2(c3cccc(F)c3)CCCC2)c1,1,2,6,1,52*,0
CCOC(=O)C1CCN(C(=O)c2sc3nc(-c4ccc(F)cc4)cn3c2C)CC1,137*,-6,6,1,-1,-2
COc1ccc(OC)c(S(=O)(=O)N2CCC(C(=O)Nc3cccc(C(F)(F)F)c3)CC2)c1,0,-9,16,-2,53*,-1
CCOC(=O)[C@]12CCC=C1N(Cc1cccc3ccccc13)C(=O)[C@H](CC(=O)NCC1CCCCC1)C2,.,.,-2,.,0,.
CC(C)(C)c1ccc(C(=O)N2CCC2(C)C(=O)NS(=O)(=O)c2ccccc2Cl)cc1 (stereo not given),.,.,1,.,1,.
O=C(NN=Cc1ccco1)C(=O)Nc1cccc(C(F)(F)F)c1,.,.,3,.,8,.
O=C(NC1CC2CCCC(C1)N2Cc1ccc(F)cc1)c1ccc(F)cc1 (stereo not given),-3,4,1,.,14,.
COC(=O)C[C@@H]1C[C@H]2c3cc(NC(=O)Nc4ccccc4F)ccc3O[C@H]2[C@@H](CO)O1,.,.,0,.,8,.
CCOC(=O)C1=NN(C(=O)c2ccccc2)C(O)(c2ccc(C)cc2)C1 (stereo not given),-2,-5,38*,1,-14,0
O=C(c1c[nH]c2ccccc12)N1CCOCC1,40*,2,0,0,2,0
COc1ccc2nc(C(F)(F)C(F)(F)F)c(C#N)c(N)c2c1,0,-13,42*,0,5,2
CCO[C@H]1OC(C(=O)NCc2ccccc2)=C[C@@H](c2cn(C(C)=O)c3ccccc23)[C@@H]1CCCO,-5,11,45*,17,18,5
O=C(NCCc1ccc(Cl)cc1)c1cnccn1,+,-13,-1,-1,-6,0
CC1(C(=O)NS(=O)(=O)c2ccc(F)cc2F)CCN1C(=O)CC1CCCCC1 (stereo not given),.,.,5,.,-27,.
SMILES,LANA-H2A inh,GPR7 antag,TAAR1 ag,zfTRPN1 agonist,TAAR1 antag,TRPML3 ag
Cc1ccc(NC(=O)C(c2ccccc2)N(C)C)cc1Cl (stereo not given),12*,19,.,0,.,0
S=C1NCCOc2ccccc21,.,.,1,.,-26,.
O=C(Cc1c[nH]c2ccccc12)Nc1ccc(Nc2cccnc2)c(-c2ccc(Oc3ccccc3)cc2)c1,.,.,2,.,30,.
Cc1ccc(C2=NC(C)(C)N=C2SCC(=O)Nc2ccc(Cl)cc2)cc1,4,-8,6,0,20,1
Cc1ccc(OCC(=O)N/N=C\c2ccc(O)c([N+](=O)[O-])c2)c([N+](=O)[O-])c1,13*,-2,2,0,9,1
Cc1cc(Br)cn2c(Cc3ccccc3C(F)(F)F)c(-c3cccc(Cl)c3)nc12,.,.,0,.,-27,.
O=C(CN(C1CCCCC1)S(=O)(=O)c1ccccc1)N1CCCC1,-5,-5,-3,-1,-2,1
CC(=O)c1cccc(NC(=O)Nc2ccc3c(c2)N(C)C(=O)CS3)c1,2,-2,27,6,66*,3
CCN(CC)c1ccc2c(c1)OC(N)=C(C#N)C2c1cccnc1 (stereo not given),-41,9,64*,12,-7,8
CCN(CC)S(=O)(=O)c1cccc(NC(=O)c2ccc(SC)cc2OC)c1,1,-7,5,7,52*,4
Cc1[nH]c2ccccc2c1CC(=O)Nc1ccc(Nc2cccnc2)c(-c2ccc(Cl)c(Cl)c2)c1,.,.,2,.,10,.
CC(C)N(Cc1nc(-c2ccccc2)no1)C(=O)CN(C)S(=O)(=O)c1ccccc1,2,2,4,1,-5,0
COc1ccc(CCNCc2cc(C)n(-c3ccc(OC)cc3)c2C)cc1,3,20,45*,.,-1,.
CCOc1ccc(C(=O)NC(C(=O)NCCc2ccc(S(N)(=O)=O)cc2)C(C)C)cc1 (stereo not given),14*,11,0,.,-4,.
CCC(C)(C(=O)NC1CCCC1)N(Cc1cccs1)C(=O)Cc1cccs1 (stereo not given),1,42*,3,-1,-5,1
